Results: ChEMBL document CHEMBL4673174, “meta-Substituted benzenesulfonamide: a potent scaffold for the development of metallo-beta-lactamase ImiS inhibitors” (RSC Med Chem, 2020)
Values after ≈ are worked out from the molar mass of the structure shown. Active and inactive are the calls of the source. No cut-off for these calls is given here.

Assays:
[1] = Cytotoxicity against mouse L929 cells assessed as cell viability up to 200 uM measured after 48 hrs by MTT assay; format: cell-based; conditions: read-out: Activity
[2] = test system: Bacteria; assay: Inhibition of beta-lactamase ImiS (unknown origin) in expressed Escherichia coli BL21 (DE3) assessed as potentiation of imipenem induced antibacterial activity by measuring imipenem MIC at 64 ug/ml incubated for 16 hrs by CLSI broth microdilution method (reference value: 16 ug/ml); conditions: dose 64.0 µg/ml
Procedure, shortened: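 E. coli BL21 (DE3) carrying pET26b-ImiS grown in MH broth to OD600 0.5, diluted to 1 × 10^5 CFU mL–1. CLSI broth dilution; imipenem serially diluted, inhibitor at 64 μg mL–1 stock.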

[3] = test system: Bacteria; assay: Inhibition of bacterial NDM-1 expressed in Escherichia coli BL21 (DE3) at 20 uM using cefazolin as substrate by spectrometry analysis relative to control
Procedure, shortened: (§1)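 Purified L1 or NDM-1; cefazolin (40 μM) substrate, hydrolysis monitored at 262 nm by UV-vis. Inhibitor at 20 μM. Initial rates with and without inhibitor measured in triplicate and averaged; percent inhibition = uninhibited activity (100%) minus residual activity.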

[4] = Inhibition of bacterial ImiS expressed in Escherichia coli BL21 (DE3) using imipenem as substrate preincubated for 3 hrs with enzyme followed by substrate addition by spectrometry analysis; set-up: species or system Bacteria
Procedure, shortened: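 Purified ImiS preincubated 3 h with inhibitor (six concentrations, 0.01–20 μM; DMSO below 0.5%) in 30 mM Tris pH 7.0, 25 °C; imipenem 40 μM. Hydrolysis read at 300 nm, rates in triplicate. IC50 from linear fit of mean percent inhibition against inhibitor concentration.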

[5] = test system: Bacteria; assay: Inhibition of bacterial L1 expressed in Escherichia coli BL21 (DE3) at 20 uM using cefazolin as substrate by spectrometry analysis relative to control; procedure, shortened: as §1
[6] = test system: Bacteria; assay: Inhibition of beta-lactamase ImiS (unknown origin) expressed in Escherichia coli BL21 (DE3) assessed as potentiation of meropenem induced antibacterial activity by measuring meropenem MIC at 64 ug/ml incubated for 16 hrs by CLSI broth microdilution method (reference value: 64 ug/ml); conditions: dose 64.0 µg/ml
[7] = test system: Bacteria; assay: Inhibition of bacterial ImiS expressed in Escherichia coli BL21 (DE3) at 20 uM using imipenem as substrate by spectrometry analysis relative to control
Procedure, shortened: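 Purified ImiS with imipenem (40 μM) in 30 mM Tris pH 7.0; inhibitor at 20 μM, DMSO below 0.5%. Hydrolysis followed at 300 nm by UV-vis; initial rates in triplicate, averaged. Percent inhibition = activity without inhibitor (100%) minus residual activity.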

[8] = Mixed type inhibition of bacterial ImiS using varying levels of imipenem as substrate assessed as hydrolysis by Line weaver Burk plot analysis; set-up: species or system Bacteria
Procedure, shortened: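 Initial imipenem hydrolysis rates by ImiS at 20, 40, 60, 80 and 100 μM substrate, inhibitor at 0, 1, 5 and 10 μM; 300 nm read-out, triplicate. Mode assigned from Lineweaver–Burk plots; Ki from fits of initial velocity against substrate concentration at each inhibitor level.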

[9] = test system: Escherichia coli; assay: Antibacterial activity against Escherichia coli BL21 (DE3) assessed as inhibition of bacterial growth incubated for 16 hrs by CLSI broth microdilution method; format: functional
[10] = test system: Bacteria; assay: Inhibition of bacterial ImiS expressed in Escherichia coli BL21 (DE3) by measuring hydrolysis of imipenem using imipenem as substrate preincubated for 3 hrs with enzyme followed by substrate addition by isothermal titration calorimetric method; conditions: dose microM 0.1-10, time 3.0 hrs
Procedure, shortened: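 ITC, single-injection mode, 25 °C, 30 mM Tris with 0.5% DMSO. ImiS (100 nM) preincubated 3 h with inhibitor (0–10 μM), then one 38 μL injection of imipenem (0.5 mM); stirring 750 rpm. Heat flow (dq/dt) recorded every 1 s until return to baseline.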

[11] = test system: Mus musculus; assay: In vivo inhibition of beta-lactamase ImiS (unknown origin) expressed in Escherichia coli BL21 (DE3) infected in Kunming mouse assessed as potentiation of meropenem-induced reduction in bacterial load in spleen at 10 mg/kg, ip administered after 2 hrs post infection and measured after 24 hrs; format: functional, organism-based
Procedure, shortened: (§2)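 Kunming mice (male and female, 20 ± 2 g), six per group, infected ip with 200 μL E. coli BL21 (DE3)-ImiS suspension (OD600 = 1.0). At 2 h, single ip dose: PBS, meropenem 10 mg kg–1, inhibitor 10 mg kg–1, or meropenem plus inhibitor (each 10 mg kg–1). Euthanized 24 h post-infection; 0.1 g spleen and liver homogenized in 1 mL PBS, serially diluted, plated on LB agar for cfu.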

[12] = test system: Mus musculus; assay: In vivo antibacterial activity against Escherichia coli BL21 (DE3) expressing ImiS infected in Kunming mouse assessed as reduction in bacterial load spleen at 10 mg/kg, ip administered after 2 hrs post infection and measured after 24 hrs; format: functional, organism-based; procedure, shortened: as §2
[13] = test system: Mus musculus; assay: In vivo inhibition of beta-lactamase ImiS (unknown origin) expressed in Escherichia coli BL21 (DE3) infected in Kunming mouse assessed as potentiation of meropenem-induced reduction in bacterial load in liver at 10 mg/kg, ip administered after 2 hrs post infection and measured after 24 hrs; format: functional, organism-based; procedure, shortened: as §2
[14] = test system: Bacteria; assay: Inhibition of bacterial ImiS expressed in Escherichia coli BL21 (DE3) at 10 uM using imipenem as substrate by spectrometry analysis relative to control
Procedure, shortened: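 Time and concentration dependence: ImiS incubated with inhibitor at 0.5, 1 or 5 μM over varying times, or over 0.01–10 μM for the inhibition curve; residual activity against imipenem measured spectrophotometrically at 300 nm in 30 mM Tris pH 7.0.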

[15] = test system: Escherichia coli; assay: In vivo antibacterial activity against Escherichia coli BL21(DE3) expressing ImiS infected in Kunming mouse assessed as reduction in bacterial load liver at 10 mg/kg, ip administered after 2 hrs post infection and measured after 24 hrs; format: functional, organism-based; procedure, shortened: as §2

MIC [2]	inhibition [3]	IC50 [4]	inhibition [5]	MIC [6]	inhibition [7]	Ki [8]	inhibition [10]	inhibition [14]	SMILES	viability at 48 h [1]	MIC [9]	inhibition [11]	Activity [12]	inhibition [13]	Activity [15]
8 µg/mL	< 20%	5.1 µM	< 20%	32 µg/mL	> 70%	–	–	–	NS(=O)(=O)c1ccc(NC(=O)c2ccc(Cl)cc2)cc1	> 80%	–	–	–	–	–
4 µg/mL	< 20%	0.44 µM	< 20%	16 µg/mL	> 70%	–	–	–	NS(=O)(=O)c1cccc(NC(=O)c2ccc(Cl)cc2)c1	> 80%	–	–	–	–	–
4 µg/mL	< 20%	0.31 µM	< 20%	16 µg/mL	> 70%	–	–	–	NS(=O)(=O)c1cccc(NC(=O)c2ccc(C(F)(F)F)cc2)c1	–	–	–	–	–	–
8 µg/mL	< 20%	7.3 µM	< 20%	32 µg/mL	> 70%	8 µM	–	–	COC(=O)c1ccc(C(=O)Nc2ccc(S(N)(=O)=O)cc2)cc1	–	–	–	–	–	–
4 µg/mL	< 20%	0.14 µM	< 20%	16 µg/mL	> 70%	–	–	–	NS(=O)(=O)c1cccc(NC(=O)c2cccc(Br)c2)c1	–	–	–	–	–	–
4 µg/mL	< 20%	0.15 µM	< 20%	16 µg/mL	> 70%	–	–	–	NS(=O)(=O)c1cccc(NC(=O)c2ccccc2)c1	–	–	–	–	–	–
8 µg/mL	< 20%	7.5 µM	< 20%	32 µg/mL	> 70%	–	–	–	NS(=O)(=O)c1ccc(NC(=O)c2ccccc2)cc1	–	–	–	–	–	–
4 µg/mL	< 20%	0.16 µM	< 20%	16 µg/mL	> 70%	–	–	–	NS(=O)(=O)c1cccc(NC(=O)CCc2ccccc2)c1	–	–	–	–	–	–
8 µg/mL	< 20%	3.3 µM	< 20%	32 µg/mL	> 70%	–	–	–	CC(C)(C)c1ccc(C(=O)Nc2ccc(S(N)(=O)=O)cc2)cc1	–	–	–	–	–	–
8 µg/mL	< 20%	9.3 µM	< 20%	32 µg/mL	> 70%	–	–	–	NS(=O)(=O)c1ccc(NC(=O)c2ccc(C(F)(F)F)cc2)cc1	–	–	–	–	–	–
8 µg/mL	< 20%	3.5 µM	< 20%	32 µg/mL	> 70%	–	–	–	NS(=O)(=O)c1ccc(NC(=O)CCc2ccccc2)cc1	–	–	–	–	–	–
8 µg/mL	< 20%	4.6 µM	< 20%	32 µg/mL	> 70%	–	–	–	CC(C)(C)c1ccc(C(=O)Nc2ccccc2S(N)(=O)=O)cc1	> 80%	–	–	–	–	–
8 µg/mL	–	6.8 µM	–	32 µg/mL	–	–	–	–	CCN(CC)c1ccc2c(-c3ccccc3C(=O)Oc3ccc(S(N)(=O)=O)cc3)c3ccc(=[N+](CC)CC)cc-3oc2c1	–	–	–	–	–	–
8 µg/mL	< 20%	4.1 µM	< 20%	32 µg/mL	> 70%	–	–	–	NS(=O)(=O)c1ccc(NC(=O)CC(c2ccccc2)c2ccccc2)cc1	–	–	–	–	–	–
8 µg/mL	< 20%	4.8 µM	< 20%	32 µg/mL	> 70%	–	–	–	NS(=O)(=O)c1ccc(NC(=O)c2cccc([N+](=O)[O-])c2)cc1	–	–	–	–	–	–
8 µg/mL	< 20%	2.7 µM	< 20%	32 µg/mL	> 70%	–	–	–	NS(=O)(=O)c1ccc(NC(=O)c2cccc(Br)c2)cc1	–	–	–	–	–	–
–	–	–	–	–	–	–	–	–	C[C@@H](O)[C@H]1C(=O)N2C(C(=O)O)=C(SCCNC=N)C[C@H]12 [IMIPENEM ANHYDROUS]	–	0.25 µg/mL (≈ 0.835 µM)	–	–	–	–
4 µg/mL	< 20%	0.23 µM	< 20%	16 µg/mL	> 70%	–	–	–	CC(C)(C)c1ccc(C(=O)Nc2cccc(S(N)(=O)=O)c2)cc1	–	–	–	–	–	–
4 µg/mL	< 20%	0.11 µM	< 20%	16 µg/mL	95%	0.55 µM	Dose-dependent effect	92%	COC(=O)c1ccc(C(=O)Nc2cccc(S(N)(=O)=O)c2)cc1	> 80%	–	Active	inactive	Active	inactive
4 µg/mL	< 20%	0.86 µM	< 20%	16 µg/mL	> 70%	–	–	–	NS(=O)(=O)c1cccc(NC(=O)c2cccc([N+](=O)[O-])c2)c1	–	–	–	–	–	–
8 µg/mL	< 20%	5.6 µM	< 20%	32 µg/mL	> 70%	–	–	–	NS(=O)(=O)c1ccc(NC(=O)c2ccc(O)cc2)cc1	–	–	–	–	–	–
8 µg/mL	< 20%	5.4 µM	< 20%	32 µg/mL	> 70%	–	–	–	NS(=O)(=O)c1ccccc1NC(=O)c1ccc(Cl)cc1	–	–	–	–	–	–
